Measurements from ChEMBL document CHEMBL4689842, “EUbOPEN Chemogenomics Library wave 1” (2021).
Where “and” joins values, the source holds several entries; their conditions need not be identical. Identical values can stand only once.

Test system: U2OS
Experiment: Multiplex assay against U2OS
Type: toxicity, cell-based
Settings: human
Procedure, shortened: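 Phenotypes for tubulin, mitochondrial mass and membrane permeability are expressed as per cents of healthy-nucleus cells. Cells were stained live at seeding with Hoechst33342, BioTracker Green Microtubule Cytoskeleton Dye, MitoTracker Red and Annexin V Alexa Fluor 680, then imaged after compound addition on a CQ1 microscope at 37°C and 5% CO2. Machine-learning gating in CellPathfinder separated Hoechst high-intensity objects from normal cells, divided normal cells by nuclear state (healthy, pyknosed, fragmented) and divided pyknosed cells into mitotic or apoptotic.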

[1] = 12 h, 1 µM, compound concentration 1 uM, replicate 1
[2] = 12 h, 1 µM, compound concentration 1 uM, replicate 2
[3] = 12 h, 10 µM, compound concentration 10 uM, replicate 1
[4] = 12 h, 10 µM, compound concentration 10 uM, replicate 2
[5] = 24 h, 1 µM, compound concentration 1 uM, replicate 1
[6] = 24 h, 1 µM, compound concentration 1 uM, replicate 2
[7] = 24 h, 10 µM, compound concentration 10 uM, replicate 1
[8] = 24 h, 10 µM, compound concentration 10 uM, replicate 2
[9] = 48 h, 1 µM, compound concentration 1 uM, replicate 1
[10] = 48 h, 1 µM, compound concentration 1 uM, replicate 2
[11] = 48 h, 10 µM, compound concentration 10 uM, replicate 1
[12] = 48 h, 10 µM, compound concentration 10 uM, replicate 2

## COc1cc(Nc2nccc(-c3cnn4nc(OC)ccc34)n2)cc(C(F)(F)F)c1
[1]
  Population Apoptotic (%): 27%
  Population Fragmented Nuclei (%): 12%
  Population Healthy Nuclei (%): 74%
  Population Hoechst High Intensity Objects (%): 7%
  Population Membrane Permeable-Phenotype (%): 6%
  Population Mitochondria Different-Phenotype (%): 12%
  Population Mitotic Cells (%): 72%
  Population Normal (%): 92%
  Population Pyknosed Nuclei (%): 12%
  Population Tubulin-Different-Phenotype (%): 9%
  Total Cell Count: 189
[2]
  Population Apoptotic (%): 50%
  Population Fragmented Nuclei (%): 8%
  Population Healthy Nuclei (%): 86%
  Population Hoechst High Intensity Objects (%): 3%
  Population Membrane Permeable-Phenotype (%): 2%
  Population Mitochondria Different-Phenotype (%): 16%
  Population Mitotic Cells (%): 50%
  Population Normal (%): 96%
  Population Pyknosed Nuclei (%): 5%
  Population Tubulin-Different-Phenotype (%): 16%
  Total Cell Count: 44
[3]
  Population Apoptotic (%): 60%
  Population Fragmented Nuclei (%): 32%
  Population Healthy Nuclei (%): 55%
  Population Hoechst High Intensity Objects (%): 15%
  Population Membrane Permeable-Phenotype (%): 7%
  Population Mitochondria Different-Phenotype (%): 46%
  Population Mitotic Cells (%): 39%
  Population Normal (%): 84%
  Population Pyknosed Nuclei (%): 11%
  Population Tubulin-Different-Phenotype (%): 27%
  Total Cell Count: 192
[4]
  Population Apoptotic (%): 33%
  Population Fragmented Nuclei (%): 27%
  Population Healthy Nuclei (%): 61%
  Population Hoechst High Intensity Objects (%): 34%
  Population Membrane Permeable-Phenotype (%): 3%
  Population Mitochondria Different-Phenotype (%): 6%
  Population Mitotic Cells (%): 66%
  Population Normal (%): 65%
  Population Tubulin-Different-Phenotype (%): 15%
  Total Cell Count: 82
[5]
  Population Apoptotic (%): 24%
  Population Fragmented Nuclei (%): 14%
  Population Healthy Nuclei (%): 61%
  Population Hoechst High Intensity Objects (%): 6%
  Population Membrane Permeable-Phenotype (%): 7%
  Population Mitochondria Different-Phenotype (%): 20%
  Population Mitotic Cells (%): 75%
  Population Normal (%): 93%
  Population Pyknosed Nuclei (%): 24%
  Population Tubulin-Different-Phenotype (%): 16%
  Total Cell Count: 214
[6]
  Population Apoptotic (%): 45%
  Population Fragmented Nuclei (%): 10%
  Population Healthy Nuclei (%): 77%
  Population Hoechst High Intensity Objects (%): 2%
  Population Membrane Permeable-Phenotype (%): 4%
  Population Mitochondria Different-Phenotype (%): 10%
  Population Mitotic Cells (%): 54%
  Population Normal (%): 97%
  Population Pyknosed Nuclei (%): 12%
  Population Tubulin-Different-Phenotype (%): 19%
  Total Cell Count: 43
[7]
  Population Apoptotic (%): 65%
  Population Fragmented Nuclei (%): 36%
  Population Healthy Nuclei (%): 50%
  Population Hoechst High Intensity Objects (%): 18%
  Population Membrane Permeable-Phenotype (%): 2%
  Population Mitochondria Different-Phenotype (%): 47%
  Population Mitotic Cells (%): 34%
  Population Normal (%): 81%
  Population Pyknosed Nuclei (%): 13%
  Population Tubulin-Different-Phenotype (%): 15%
  Total Cell Count: 197
[8]
  Population Apoptotic (%): 50%
  Population Fragmented Nuclei (%): 26%
  Population Healthy Nuclei (%): 56%
  Population Hoechst High Intensity Objects (%): 29%
  Population Membrane Permeable-Phenotype (%): 0%
  Population Mitochondria Different-Phenotype (%): 23%
  Population Mitotic Cells (%): 50%
  Population Normal (%): 70%
  Population Pyknosed Nuclei (%): 17%
  Population Tubulin-Different-Phenotype (%): 11%
  Total Cell Count: 90
[9]
  Population Apoptotic (%): 53%
  Population Fragmented Nuclei (%): 16%
  Population Healthy Nuclei (%): 54%
  Population Hoechst High Intensity Objects (%): 4%
  Population Membrane Permeable-Phenotype (%): 6%
  Population Mitochondria Different-Phenotype (%): 34%
  Population Mitotic Cells (%): 46%
  Population Normal (%): 95%
  Population Pyknosed Nuclei (%): 28%
  Population Tubulin-Different-Phenotype (%): 15%
  Total Cell Count: 257
[10]
  Population Apoptotic (%): 55%
  Population Fragmented Nuclei (%): 11%
  Population Healthy Nuclei (%): 81%
  Population Hoechst High Intensity Objects (%): 7%
  Population Membrane Permeable-Phenotype (%): 15%
  Population Mitochondria Different-Phenotype (%): 17%
  Population Mitotic Cells (%): 44%
  Population Normal (%): 92%
  Population Pyknosed Nuclei (%): 7%
  Population Tubulin-Different-Phenotype (%): 20%
  Total Cell Count: 55
[11]
  Population Apoptotic (%): 62%
  Population Fragmented Nuclei (%): 45%
  Population Healthy Nuclei (%): 33%
  Population Hoechst High Intensity Objects (%): 20%
  Population Membrane Permeable-Phenotype (%): 14%
  Population Mitochondria Different-Phenotype (%): 36%
  Population Mitotic Cells (%): 37%
  Population Normal (%): 79%
  Population Pyknosed Nuclei (%): 21%
  Population Tubulin-Different-Phenotype (%): 21%
  Total Cell Count: 200
[12]
  Population Apoptotic (%): 69%
  Population Fragmented Nuclei (%): 26%
  Population Healthy Nuclei (%): 48%
  Population Hoechst High Intensity Objects (%): 27%
  Population Membrane Permeable-Phenotype (%): 8%
  Population Mitochondria Different-Phenotype (%): 25%
  Population Mitotic Cells (%): 30%
  Population Normal (%): 72%
  Population Pyknosed Nuclei (%): 26%
  Population Tubulin-Different-Phenotype (%): 20%
  Total Cell Count: 127

## CNCc1ccccc1-c1csc([C@@H](C)Nc2nc(C)nc3cc(OC)c(OC)cc23)c1 [BAY-293]
[3]
  Population Apoptotic (%): 63% and 46%
  Population Healthy Nuclei (%): 36% and 80%
  Population Hoechst High Intensity Objects (%): 5% and 4%
  Population Membrane Permeable-Phenotype (%): 73% and 54%
  Population Mitochondria Different-Phenotype (%): 88% and 36%
  Population Mitotic Cells (%): 36% and 53%
  Population Normal (%): 94% and 95%
  Population Tubulin-Different-Phenotype (%): 100% and 98%
[4]
  Population Apoptotic (%): 54% and 52%
  Population Fragmented Nuclei (%): 9% and 17%
  Population Healthy Nuclei (%): 72% and 52%
  Population Hoechst High Intensity Objects (%): 14% and 16%
  Population Membrane Permeable-Phenotype (%): 46% and 75%
  Population Mitochondria Different-Phenotype (%): 56% and 97%
  Population Mitotic Cells (%): 45% and 47%
  Population Normal (%): 85% and 83%
  Population Pyknosed Nuclei (%): 17% and 30%
  Population Tubulin-Different-Phenotype (%): 97%
[7]
  Population Apoptotic (%): 91%
  Population Fragmented Nuclei (%): 19% and 7%
  Population Hoechst High Intensity Objects (%): 19% and 7%
  Population Membrane Permeable-Phenotype (%): 100% and 52%
  Population Mitochondria Different-Phenotype (%): 100% and 64%
  Population Mitotic Cells (%): 8%
  Population Normal (%): 80% and 92%
  Population Pyknosed Nuclei (%): 66% and 27%
  Population Tubulin-Different-Phenotype (%): 100% and 97%
[8]
  Population Apoptotic (%): 84% and 45%
  Population Fragmented Nuclei (%): 25% and 10%
  Population Healthy Nuclei (%): 30% and 60%
  Population Hoechst High Intensity Objects (%): 10% and 8%
  Population Membrane Permeable-Phenotype (%): 91% and 43%
  Population Mitochondria Different-Phenotype (%): 95% and 72%
  Population Normal (%): 89% and 91%
  Population Pyknosed Nuclei (%): 44% and 28%
  Population Tubulin-Different-Phenotype (%): 95% and 96%
